We go through 28 compounds from ChEMBL document CHEMBL2021866, “Design, synthesis, and pharmacological evaluation of benzamide derivatives as glucokinase activators” (Bioorg Med Chem, 2012).

For data set [1], the target named is T1, Hexokinase-4 (Homo sapiens) (UniProt P35557).
T1 sequence (whole entry): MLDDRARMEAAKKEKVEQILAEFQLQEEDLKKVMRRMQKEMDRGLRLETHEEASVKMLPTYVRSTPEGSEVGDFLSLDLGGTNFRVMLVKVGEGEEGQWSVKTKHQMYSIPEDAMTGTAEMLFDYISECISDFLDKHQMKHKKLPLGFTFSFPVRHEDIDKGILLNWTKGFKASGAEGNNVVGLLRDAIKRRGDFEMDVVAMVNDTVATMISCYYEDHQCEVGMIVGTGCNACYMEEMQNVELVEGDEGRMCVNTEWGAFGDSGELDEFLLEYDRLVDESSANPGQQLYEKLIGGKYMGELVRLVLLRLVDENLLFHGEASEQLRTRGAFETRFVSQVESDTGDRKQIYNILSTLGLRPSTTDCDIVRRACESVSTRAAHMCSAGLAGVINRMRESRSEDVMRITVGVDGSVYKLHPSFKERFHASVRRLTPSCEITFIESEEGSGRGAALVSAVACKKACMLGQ
The experiment in a line: Activation of human recombinant glucokinase expressed in Escherichia coli BL21(DE3) coexpressing G6PDH assessed as glucose 6-phosphate formation by spectrometric analysis relative to control. In short, it runs like this: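 N-terminal His6-tagged human GK, expressed in E. coli BL21(DE3), purified on Ni-NTA. NADPH formation followed as rate of A340. Fold activation taken against DMSO control (100%), and maximum fold reported.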

Another data set concerns the target T2, Hexokinase-4 (Homo sapiens, UniProt P35557).
T2 sequence (P35557 whole entry): T1 sequence (whole entry)
The experiment in a line: Activation of human recombinant glucokinase expressed in Escherichia coli BL21(DE3) coexpressing G6PDH assessed as glucose 6-phosphate formation by spectrometric analysis.

Data set [2] can be described thus: Clearance in ICR mouse at 10 mg/kg, iv. In kind it is ADME, organism-based. To be noted: in vivo. More on the design: dose 10 mg/kg, route intravenous. A digest of the protocol:
(§1)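 Mice received a single iv dose of 10 mg/kg or a single po dose of 20 mg/kg. Vehicle was DMSO, tween-80 and normal saline. Plasma concentration–time data gave CL, Vss and t1/2 from the iv arm, and Cmax, Tmax, AUC0-∞ and F from the po arm. Values are the average of three runs.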

Data set [3] can be described thus: Oral bioavailability in ICR mouse at 20 mg/kg. Type of data set: ADME, organism-based. To be noted: in vivo. A digest of the protocol:
as §1

A short description of data set [4]: Half life in ICR mouse at 10 mg/kg, iv. Also on record: dose 10 mg/kg, route intravenous. To be noted: in vivo. In kind it is ADME, organism-based. In short, it runs like this: as §1
Data set [5] can be described thus: AUC (0 to infinity) in ICR mouse at 20 mg/kg, po. Type of data set: ADME, organism-based. Also on record: time infinity, dose 20 mg/kg, route oral. To be noted: plasma. A digest of the protocol:
as §1

Data set [6] is described as follows: Tmax in ICR mouse at 20 mg/kg, po. In kind it is ADME, organism-based. Also on record: dose 20 mg/kg, route oral. To be noted: in vivo. In short, it runs like this: as §1
Data set [7] is described as follows: Volume of distribution at steady state in ICR mouse at 10 mg/kg, iv. Type of data set: ADME, organism-based. To be noted: in vivo, read-out: Vdss. Also on record: dose 10 mg/kg, route intravenous. In short, it runs like this: as §1
Another data set has as its system Mus musculus. Nature of the data set: Hypoglycemic activity in ICR mouse assessed as reduction in blood glucose level at 10 mg/kg, po measured within 1 hr relative to control. In kind it is functional. More on the design: scale not given: the % may be the effect or the level left. A digest of the protocol: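 Male ICR mice, 8 weeks old, on a reversed light cycle, were fasted 2 h with water allowed and grouped by body weight. They were dosed orally with 10 mg/kg or with vehicle (0.5% carboxymethylcellulose). Blood glucose was tracked, with ΔBG taken from 0 min, and reduction expressed against vehicle within 1 h. Mean ± SEM, n = 6.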

Data set [8] in a line: Cmax in ICR mouse at 20 mg/kg, po. In kind it is ADME, organism-based. Also on record: dose 20 mg/kg, route oral. To be noted: in vivo. In short, it runs like this: as §1
The target in data set [9] is T1, Hexokinase-4 (Homo sapiens). Nature of the data set: Ratio of EC50 for GK50 to compound for activation of human recombinant glucokinase expressed in Escherichia coli BL21(DE3) coexpressing G6PDH assessed as glucose 6-phosphate formation by spectrometric analysis. A digest of the protocol:
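EC50 obtained in the same G6PDH-coupled A340 assay of His6-tagged human GK, with GK50 run in parallel. Six compound concentrations per curve, and fold activity over DMSO control fitted to a four-parameter logistic sigmoid. Values are means of three independent experiments.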

SMILES strings stand for the structures.

Usually EC50 stands for the concentration at which the effect is half-maximal. Consider `COC1CCN(S(=O)(=O)c2ccc(Oc3cc(OCC=C(C)C)cc(C(=O)Nc4cc(C)n(C)n4)c3)cc2)CC1`, for which the fold change (FC) in data set [1] came out at 1.8. Moreover, the concentration giving a half-maximal response (EC50) at Hexokinase-4 was 460 nM.
Regarding `CC(C)=CCOc1cc(Oc2ccc(S(=O)(=O)N3C[C@@H](C)O[C@@H](C)C3)cc2)cc(C(=O)Nc2nccs2)c1`, the fold change (FC) in [1] was determined as 1.5. Besides, the half-maximal effective concentration (EC50) at Hexokinase-4 worked out at 62.6 nM.
The matching figures for `CC(C)=CCOc1cc(Oc2ccc(S(=O)(=O)C3CC3)cc2)cc(C(=O)Nc2nc(-c3ccc(F)cc3)cs2)c1`: 0.9 and 250 nM.
The matching figures for `CC(C)=CCOc1cc(Oc2ccc(S(=O)(=O)C3CC3)cc2)cc(C(=O)Nc2cnc(C)cn2)c1`: 1.6 and 165 nM.
The matching figures for `COC1CCN(S(=O)(=O)c2ccc(Oc3cc(OCC=C(C)C)cc(C(=O)Nc4nccs4)c3)cc2)CC1`: 1.7 and 90.4 nM.
On to `CC(C)=CCOc1cc(Oc2ccc(S(=O)(=O)C3CC3)cc2)cc(C(=O)Nc2nc(C(C)(C)C)cs2)c1`, for which, in data set [1], the fold change (FC) came to 0.7. For the same compound, the EC50 at Hexokinase-4 stood at 890 nM.
Take `CC(C)=CCOc1cc(Oc2ccc(S(=O)(=O)N3CC[C@H](F)C3)cc2)cc(C(=O)Nc2cc(C)n(C)n2)c1`: the fold change (FC) in [1] worked out at 1.9. For the same compound, the concentration for a half-maximal effect (EC50) at Hexokinase-4 stood at 63.1 nM.
As to `CC(C)=CCOc1cc(Oc2ccc(S(=O)(=O)N3C[C@@H](C)O[C@@H](C)C3)cc2)cc(C(=O)Nc2cc(C)n(C)n2)c1`, the fold change (FC) in data set [1] is 1.6. On Hexokinase-4, the EC50 was 44.8 nM.
On to `CC(C)=CCOc1cc(Oc2ccc(S(=O)(=O)N3CC4CCC(C3)O4)cc2)cc(C(=O)Nc2cc(C)n(C)n2)c1`, for which the fold change (FC) in data set [1] came out at 1.5. On Hexokinase-4, the 50% effective concentration (EC50) turned out to be 144 nM.
By clearance is commonly meant the rate of elimination divided by the concentration. The bioavailability is dose-corrected exposure relative to a reference, in per cent. In general, half-life refers to how long it takes for the measured level to halve. As a reminder, the AUC(0-inf) is the area under the concentration-time curve extrapolated to infinity. For orientation: Tmax means the time from dosing to the highest level. The Cmax is the peak of the concentration-time curve. As for `CC(C)=CCOc1cc(Oc2ccc(S(=O)(=O)N3CC[C@H](F)C3)cc2)cc(C(=O)Nc2ncc(F)s2)c1`, the clearance in [2] was 17.8 mL/min/kg. Further, in data set [1], the fold change (FC) was found to be 2.2. The bioavailability in data set [3] was found to be 9.5%. In [4], the half-life was 5.9 h. For the same compound, the AUC(0-inf) in [5] was found to be 1790 ng·h/mL. Also, in [6], the Tmax was 1 h. For the same compound, the Vd in data set [7] is 1.2 L/kg. Further, the half-maximal effective concentration (EC50) at Hexokinase-4 came to 44.8 nM. For the same compound, the Activity in the data set on Mus musculus came to 8.1%. Besides, the peak level in data set [8] (Cmax) was 1090 ng/mL.
Regarding `CC(C)=CCOc1cc(Oc2ccc(S(=O)(=O)N3CC4CCC(C3)O4)cc2)cc(C(=O)Nc2nccs2)c1`, in data set [1], the fold change (FC) turned out to be 1.7. The concentration for a half-maximal effect (EC50) at Hexokinase-4 amounted to 101 nM.
Take `CC(C)=CCOc1cc(Oc2ccc(S(=O)(=O)N3C[C@@H](C)O[C@@H](C)C3)cc2)cc(C(=O)Nc2ccn(C)n2)c1`: the fold change (FC) in data set [1] worked out at 1.8. Besides, the EC50 on Hexokinase-4 was determined as 265 nM.
The compound `CC(C)=CCOc1cc(Oc2ccc(S(=O)(=O)C3CC3)cc2)cc(C(=O)Nc2nccs2)c1` gave a clearance in [2] of 3.33 mL/min/kg. In addition, the fold change (FC) in data set [1] is 2.4. The compound further returned a bioavailability in data set [3] of 38.6%. Further, the half-life in data set [4] was 2.3 h. Further, the AUC(0-inf) in data set [5] amounted to 39800 ng·h/mL. For the same compound, the Tmax in [6] came out at 1 h. Also, the Ratio EC50 in data set [9] turned out to be 8. For the same compound, the Vd in data set [7] turned out to be 0.28 L/kg. Also, the half-maximal effective concentration (EC50) on Hexokinase-4 amounted to 28.3 nM. The Activity with Mus musculus worked out at 5.5%. This compound displayed a Cmax in data set [8] of 15800 ng/mL.
On to `CC(C)=CCOc1cc(Oc2ccc(S(=O)(=O)N3CC[C@H](F)C3)cc2)cc(C(=O)Nc2ccn(C)n2)c1`, for which the fold change (FC) in data set [1] is 2.1. Also, at Hexokinase-4, the EC50 worked out at 83.5 nM.
On to `COC1CCN(S(=O)(=O)c2ccc(Oc3cc(OCC=C(C)C)cc(C(=O)Nc4ccn(C)n4)c3)cc2)CC1`, for which the fold change (FC) in data set [1] amounted to 1.7. Besides, the EC50 on Hexokinase-4 amounted to 491 nM.
The like results for `CC(C)=CCOc1cc(Oc2ccc(S(=O)(=O)N3CCOCC3)cc2)cc(C(=O)Nc2cc(C)n(C)n2)c1` were, in that order, 1.5 and 95.1 nM.
Consider `CC(C)=CCOc1cc(Oc2ccc(S(=O)(=O)N3CC[C@H](F)C3)cc2)cc(C(=O)Nc2nccs2)c1`, for which the fold change (FC) in data set [1] worked out at 1.9. Further, the half-maximal effective concentration (EC50) at Hexokinase-4 was determined as 52.3 nM.
For the compound `CC(C)=CCOc1cc(Oc2ccc(S(=O)(=O)N3CCOCC3)cc2)cc(C(=O)Nc2nccs2)c1`, the fold change (FC) in data set [1] is 2.1. For the same compound, the EC50 at Hexokinase-4 stood at 48 nM.
For `CC(C)=CCOc1cc(Oc2ccc(S(=O)(=O)C3CC3)cc2)cc(C(=O)Nc2nccn3ccnc23)c1`, the 50% effective concentration (EC50) on Hexokinase-4 was more than 1000 nM.
Regarding `COC1CCN(S(=O)(=O)c2ccc(Oc3cc(OCC=C(C)C)cc(C(=O)Nc4ncc(F)s4)c3)cc2)CC1`, the fold change (FC) in data set [1] was 1.7. Moreover, the concentration for a half-maximal effect (EC50) on Hexokinase-4 worked out at 64.6 nM.
The matching figures for `CC(C)=CCOc1cc(Oc2ccc(S(=O)(=O)C3CC3)cc2)cc(C(=O)Nc2ncc(F)s2)c1`: 1.8 and 47.7 nM.
The like results for `CC(C)=CCOc1cc(Oc2ccc(S(=O)(=O)C3CC3)cc2)cc(C(=O)Nc2cc(C)n(C)n2)c1` were, in that order, 1.5 and 90.1 nM.
The like results for `CC(C)=CCOc1cc(Oc2ccc(S(=O)(=O)N3CC4CCC(C3)O4)cc2)cc(C(=O)Nc2ccn(C)n2)c1` were, in that order, 1.7 and 242 nM.
Turning to `CC(C)=CCOc1cc(Oc2ccc(S(=O)(=O)N3CCOCC3)cc2)cc(C(=O)Nc2ccn(C)n2)c1`, the fold change (FC) in data set [1] was 3. The concentration giving a half-maximal response (EC50) at Hexokinase-4 turned out to be 297 nM.
`CC(C)=CCOc1cc(Oc2ccc(S(=O)(=O)N3CCOCC3)cc2)cc(C(=O)Nc2ncc(F)s2)c1`: the fold change (FC) in data set [1] is 1.8. Also, the EC50 at Hexokinase-4 amounted to 52 nM.
The matching figures for `CC(C)=CCOc1cc(Oc2ccc(S(=O)(=O)N3C[C@@H](C)O[C@@H](C)C3)cc2)cc(C(=O)Nc2ncc(F)s2)c1`: 1.7 and 65.4 nM.
With `CC(C)=CCOc1cc(Oc2ccc(S(=O)(=O)C3CC3)cc2)cc(C(=O)NC2=NC(=O)CS2)c1`, in [1], the fold change (FC) stood at 1.5. Besides, the concentration giving a half-maximal response (EC50) on Hexokinase-4 came out at 120 nM.
Turning to `CC(C)=CCOc1cc(Oc2ccc(S(=O)(=O)N3CC4CCC(C3)O4)cc2)cc(C(=O)Nc2ncc(F)s2)c1`, the fold change (FC) in data set [1] came to 1.9. The EC50 at Hexokinase-4 was 78 nM.
